# Measurements published in ChEMBL document CHEMBL4732260, “Developing novel classes of protein kinase CK1δ inhibitors by fusing [1,2,4]triazole with different bicyclic heteroaromatic systems” (Eur J Med Chem, 2021).
# Calls of active or inactive are those of the source. The rule behind the calls is not given here.
# What was measured:
# [1] = biological target: T1, Casein kinase I isoform delta (Homo sapiens, UniProt P48730); experiment: Inhibition of recombinant human N-terminal GST-tagged CK1delta (1 to 294 residues) using casein as substrate measured after 60 mins in presence of ATP by Kinase-Glo reagent-based luminescence assay
# Target sequence in this assay (P48730 whole entry, the tested form may be a part, canonical isoform): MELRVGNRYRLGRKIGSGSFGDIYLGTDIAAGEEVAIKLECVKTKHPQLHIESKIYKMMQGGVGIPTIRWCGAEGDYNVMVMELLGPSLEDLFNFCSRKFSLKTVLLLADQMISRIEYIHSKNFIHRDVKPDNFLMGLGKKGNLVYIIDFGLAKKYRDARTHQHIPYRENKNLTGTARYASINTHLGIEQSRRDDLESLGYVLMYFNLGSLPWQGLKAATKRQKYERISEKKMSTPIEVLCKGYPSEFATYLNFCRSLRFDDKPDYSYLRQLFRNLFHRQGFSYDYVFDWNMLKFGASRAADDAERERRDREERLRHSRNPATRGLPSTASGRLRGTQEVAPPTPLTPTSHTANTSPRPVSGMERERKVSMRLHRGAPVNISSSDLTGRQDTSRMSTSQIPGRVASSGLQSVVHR
# [2] = biological target: T1, Casein kinase I isoform delta; experiment: Inhibition of recombinant human N-terminal GST-tagged CK1delta (1 to 294 residues) at 40 uM using casein as substrate measured after 60 mins in presence of ATP by Kinase-Glo reagent-based luminescence assay relative to control
# Target sequence in this assay (P48730 whole entry, looked up, the tested form may be a part, canonical isoform): as the sequence (P48730 whole entry, the tested form may be a part, canonical isoform) above
# [3] = biological target: Casein kinase I isoform gamma-3 (Homo sapiens) (UniProt Q9Y6M4); experiment: Binding affinity to wild-type human full length CSNK1G3 (M1 to K447 residues) expressed in bacterial expression system at 10 uM by Kinomescan method relative to control
# Casein kinase I isoform gamma-3 (Homo sapiens), sequence (Q9Y6M4 whole entry, looked up, the tested form may be a part, canonical isoform): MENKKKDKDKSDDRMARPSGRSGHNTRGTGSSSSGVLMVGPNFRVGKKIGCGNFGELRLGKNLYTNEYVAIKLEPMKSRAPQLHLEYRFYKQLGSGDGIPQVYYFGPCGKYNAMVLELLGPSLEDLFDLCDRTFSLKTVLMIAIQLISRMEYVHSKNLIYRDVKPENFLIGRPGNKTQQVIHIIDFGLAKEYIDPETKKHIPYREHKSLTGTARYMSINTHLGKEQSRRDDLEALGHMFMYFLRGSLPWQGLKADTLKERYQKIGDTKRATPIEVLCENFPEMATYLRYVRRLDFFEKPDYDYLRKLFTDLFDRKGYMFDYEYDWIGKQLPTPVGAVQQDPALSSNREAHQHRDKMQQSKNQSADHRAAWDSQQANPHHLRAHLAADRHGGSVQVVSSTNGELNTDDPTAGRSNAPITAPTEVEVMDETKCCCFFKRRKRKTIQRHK
# Outline: (§1)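 KINOMEscan competition binding across the CK1 isoform panel, compound at 10 µM. Reported as % binding relative to a […].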
# [4] = biological target: Casein kinase I isoform alpha (Homo sapiens) (UniProt P48729); experiment: Binding affinity to wild-type human partial length CSNK1A1 (M1 to L301 residues) expressed in mammalian expression system at 10 uM by Kinomescan method relative to control; outline: as §1
# Casein kinase I isoform alpha (Homo sapiens), sequence (P48729 2-337 limits assumed): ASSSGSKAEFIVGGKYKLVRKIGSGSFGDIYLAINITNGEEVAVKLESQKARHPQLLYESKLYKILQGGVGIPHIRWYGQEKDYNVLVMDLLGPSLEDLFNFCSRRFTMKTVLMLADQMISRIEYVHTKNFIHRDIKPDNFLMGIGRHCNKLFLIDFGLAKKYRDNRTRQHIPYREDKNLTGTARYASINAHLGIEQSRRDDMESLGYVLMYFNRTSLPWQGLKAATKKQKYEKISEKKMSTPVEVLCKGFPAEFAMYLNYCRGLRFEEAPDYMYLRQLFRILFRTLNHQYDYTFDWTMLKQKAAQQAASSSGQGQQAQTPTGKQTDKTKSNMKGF
# [5] = biological target: T1, Casein kinase I isoform delta; experiment: Inhibition of recombinant human full-length N-terminal GST-tagged CK1delta using casein as substrate measured after 10 mins in presence of ATP by Kinase-Glo reagent-based luminescence assay
# Outline: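 Full-length CK1δ at 26 nM with 0.1% casein and 4 µM ATP added, in 50 mM HEPES pH 7.5, 1 mM EDTA, 1 mM EGTA, 15 mM Mg acetate. Ten inhibitor concentrations from 100 to 0.026 µM. 10 min at 30 °C, Kinase-Glo stop, luminescence read after 10 min at 30 °C. IC50 given as mean ± standard error of three independent experiments.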
# Target sequence in this assay (P48730 whole entry, the tested form may be a part, canonical isoform): as the sequence (P48730 whole entry, the tested form may be a part, canonical isoform) above
# Fibroblast = experiment: Cytotoxicity against human fibroblast assessed as inhibition of cell growth after 72 hrs by resazurin based assay
# Outline: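 Normal adult fibroblasts grown in DMEM with 10% FBS, seeded at 2×10^4 cells per well. Compounds added after 24 h at several concentrations; viability read 72 h later by resazurin fluorescence at 590 nm over 4 h.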
# PBL [6] = experiment: Cytotoxicity against human PBL cells assessed as inhibition of cell growth after 72 hrs by resazurin based assay
# Outline: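 Gradient-isolated PBL held overnight in RPMI-1640 with 10% FBS. Non-adherent resting cells (no PHA) at 5×10^5 cells/mL, exposed to compounds for 72 h. Viability read as resazurin fluorescence at 590 nm over 4 h.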
# [7] = biological target: Casein kinase I isoform gamma-1 (Homo sapiens) (UniProt Q9HCP0); experiment: Binding affinity to wild-type human partial length CSNK1G1 (T15 to S353 residues) expressed in bacterial expression system at 10 uM by Kinomescan method relative to control; outline: as §1
# Casein kinase I isoform gamma-1 (Homo sapiens), sequence (Q9HCP0 whole entry, looked up, the tested form may be a part, canonical isoform): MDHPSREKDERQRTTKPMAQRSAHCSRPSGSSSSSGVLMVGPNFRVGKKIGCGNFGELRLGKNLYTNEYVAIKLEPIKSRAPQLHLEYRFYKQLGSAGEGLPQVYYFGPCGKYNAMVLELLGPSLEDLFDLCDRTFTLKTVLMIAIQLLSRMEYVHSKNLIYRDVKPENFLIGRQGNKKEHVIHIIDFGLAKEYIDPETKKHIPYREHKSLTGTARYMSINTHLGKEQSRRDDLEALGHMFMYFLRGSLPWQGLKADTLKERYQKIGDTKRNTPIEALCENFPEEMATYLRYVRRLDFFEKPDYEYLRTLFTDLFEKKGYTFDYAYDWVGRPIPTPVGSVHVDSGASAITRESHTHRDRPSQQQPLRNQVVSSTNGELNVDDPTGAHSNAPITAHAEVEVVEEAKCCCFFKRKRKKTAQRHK
# [8] = biological target: T1, Casein kinase I isoform delta; experiment: Binding affinity to wild-type human full length CSNK1D (M1 to K409 residues) expressed in bacterial expression system at 10 uM by Kinomescan method relative to control; outline: as §1
# Target sequence in this assay (P48730 whole entry, looked up, the tested form may be a part, canonical isoform): as the sequence (P48730 whole entry, the tested form may be a part, canonical isoform) above
# [9] = biological target: T2, Casein kinase I isoform alpha-like (Homo sapiens) (UniProt Q8N752); experiment: Binding affinity to wild-type human full length CSNK1A1L (M1 to N337 residues) expressed in bacterial expression system at 10 uM by Kinomescan method relative to control; outline: as §1
# T2 sequence (whole entry): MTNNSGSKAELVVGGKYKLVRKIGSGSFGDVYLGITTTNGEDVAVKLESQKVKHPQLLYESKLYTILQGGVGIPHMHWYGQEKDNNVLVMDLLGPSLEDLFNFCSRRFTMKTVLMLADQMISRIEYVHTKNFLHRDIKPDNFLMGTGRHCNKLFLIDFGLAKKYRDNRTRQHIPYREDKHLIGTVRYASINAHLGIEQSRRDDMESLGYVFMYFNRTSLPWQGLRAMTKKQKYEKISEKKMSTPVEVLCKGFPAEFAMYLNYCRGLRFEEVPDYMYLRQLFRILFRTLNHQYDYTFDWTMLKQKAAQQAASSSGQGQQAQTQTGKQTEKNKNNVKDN
# PBL [10] = experiment: Cytotoxicity against PHA-stimulated human PBL assessed as inhibition of cell growth after 72 hrs by resazurin based assay
# Outline: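 PBL isolated from buffy coats by Lymphoprep density gradient, held overnight in RPMI-1640 with 10% FBS. Non-adherent cells at 5×10^5 cells/mL with 2.5 µg/mL PHA. 72 h compound exposure; viability by resazurin fluorescence at 590 nm over 4 h.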
# [11] = biological target: T1, Casein kinase I isoform delta; experiment: ATP competitive inhibition of recombinant human N-terminal GST-tagged CK1delta (1 to 294 residues) in presence of varying level of ATP by Kinase-Glo reagent-based luminescence assay
# Outline: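 Truncated enzyme (16 ng) in 50 mM HEPES pH 7.5, 1 mM EDTA, 1 mM EGTA, 15 mM Mg acetate with 0.1% casein; ATP in the added mix at 4, 40 or 400 µM (Fig. 8-B gives 2, 20, 200 µM). 60 min at 30 °C, then Kinase-Glo, luminescence read after 10 min at 25 °C. Activity is compared across ATP levels.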
# Target sequence in this assay (P48730 whole entry, looked up, the tested form may be a part, canonical isoform): as the sequence (P48730 whole entry, the tested form may be a part, canonical isoform) above
# [12] = biological target: Casein kinase I isoform gamma-2 (Homo sapiens) (UniProt P78368); experiment: Binding affinity to wild-type human full length CSNK1G2 (M1 to K415 residues) expressed in bacterial expression system at 10 uM by Kinomescan method relative to control; outline: as §1
# Casein kinase I isoform gamma-2 (Homo sapiens), sequence (P78368 whole entry, looked up, the tested form may be a part, canonical isoform): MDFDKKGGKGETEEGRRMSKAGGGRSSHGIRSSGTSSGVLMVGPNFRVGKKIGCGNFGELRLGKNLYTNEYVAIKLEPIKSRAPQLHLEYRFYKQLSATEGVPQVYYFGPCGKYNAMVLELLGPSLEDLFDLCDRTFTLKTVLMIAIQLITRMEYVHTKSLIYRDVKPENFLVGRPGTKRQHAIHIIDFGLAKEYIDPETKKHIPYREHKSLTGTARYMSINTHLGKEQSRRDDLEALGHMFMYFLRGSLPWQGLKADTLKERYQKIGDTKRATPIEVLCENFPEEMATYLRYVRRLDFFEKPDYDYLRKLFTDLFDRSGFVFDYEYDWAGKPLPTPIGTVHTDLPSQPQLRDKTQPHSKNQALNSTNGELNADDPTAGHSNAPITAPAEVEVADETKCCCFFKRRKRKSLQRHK
# [13] = biological target: Casein kinase I isoform epsilon (Homo sapiens, UniProt P49674); experiment: Binding affinity to wild-type human full length CSNK1E (M1 to K416 residues) expressed in bacterial expression system at 10 uM by Kinomescan method relative to control; outline: as §1
# Casein kinase I isoform epsilon, sequence (P49674 whole entry, looked up, the tested form may be a part, canonical isoform): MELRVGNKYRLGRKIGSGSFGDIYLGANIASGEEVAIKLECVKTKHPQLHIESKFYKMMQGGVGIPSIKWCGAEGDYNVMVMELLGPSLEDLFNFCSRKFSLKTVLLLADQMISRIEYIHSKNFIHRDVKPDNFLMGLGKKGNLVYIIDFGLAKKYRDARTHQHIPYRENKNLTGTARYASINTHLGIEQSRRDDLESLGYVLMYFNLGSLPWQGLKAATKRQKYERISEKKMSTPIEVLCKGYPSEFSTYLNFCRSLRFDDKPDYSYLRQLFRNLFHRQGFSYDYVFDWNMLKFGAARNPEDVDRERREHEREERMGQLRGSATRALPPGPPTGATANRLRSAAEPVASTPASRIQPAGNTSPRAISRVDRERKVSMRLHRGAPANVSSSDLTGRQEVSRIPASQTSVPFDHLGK
SMILES,IC50 [1] [nM],inhibition [2] [%],further results
Nc1nc(NCc2ccccc2)nc2nc(-c3cccc(O)c3)nn12,460,84.2,–
CCOC(=O)c1cnc(N)n2nc(-c3cccc([N+](=O)[O-])c3)nc12,–,21.6,–
COc1cc(OC)cc(-c2nc3nc(NCc4ccc(Cl)cc4)nc(N)n3n2)c1,–,9.7,–
CCOC(=O)c1cnc(N)n2nc(-c3cc(OC)cc(OC)c3)nc12,–,18.8,–
CCOC(=O)c1cnc(NC)n2nc(-c3cccc(O)c3)nc12,–,7.1,–
COc1cc(OC)cc(-c2nc3cc(NCc4ccccc4)nc(N)n3n2)c1,–,19.4,–
Nc1nc(NCc2ccc(Cl)cc2)nc2nc(-c3cc(O)cc(O)c3)nn12,750,95.8,–
Nc1nc(NCc2ccccc2)nc2nc(-c3cc(O)cc(O)c3)nn12,180,85.3,Activity [3]: 14%; Activity [4]: 3.2%; IC50 [5]: 300 nM; IC50 (Fibroblast): > 10000 nM; IC50 (PBL [6]): > 10000 nM; Activity [7]: 32%; Activity [8]: 14%; Activity [9]: 14%; IC50 (PBL [10]): > 10000 nM; inhibition [11]: Active; Activity [12]: 20%; Activity [13]: 1.4%
CCOC(=O)c1cnc(NCc2ccccc2)n2nc(-c3cccc(OC)c3)nc12,–,10.9,–
CCOC(=O)c1cnc(N)n2nc(-c3cccc(O)c3)nc12,2060,88.9,–
CCOC(=O)c1cnc(N)n2nc(-c3ccc(OCc4ccccc4)cc3)nc12,–,39.7,–
Nc1nc(NCc2ccc(F)cc2)nc2nc(-c3cc(O)cc(O)c3)nn12,470,87,–
Nc1nc(NC2CCCCC2)nc2nc(-c3cc(O)cc(O)c3)nn12,670,89.3,–
CCOC(=O)c1cnc(N)n2nc(-c3cc4ccccc4[nH]3)nc12,–,22.4,–
COc1cc(OC)cc(-c2nc3nc(NCc4cccc(C)c4)nc(N)n3n2)c1,–,13.9,–
Nc1ncc(C(=O)O)c2nc(-c3cccc(O)c3)nn12,26700,75.8,–
COc1cc(OC)cc(-c2nc3nc(NCc4ccc(F)cc4)nc(N)n3n2)c1,–,10.5,–
CCOC(=O)c1cnc(N)n2nc(-c3cccc(OC)c3)nc12,25000,52,–
CCOC(=O)c1cnc(N)n2nc(-c3ccc(F)cc3)nc12,–,44.7,–
Nc1nc(NCc2ccccc2)nc2nc(-c3ccc(O)c(O)c3)nn12,910,93.8,–
CCOC(=O)c1cnc(NCc2ccc(-c3ccccc3)cc2)n2nc(-c3cccc(O)c3)nc12,–,9,–
COc1cccc(-c2nc3nc(NCc4ccccc4)nc(N)n3n2)c1,–,18.1,–
Nc1nc(NCc2ccccc2)cc2nc(-c3cc(O)cc(O)c3)nn12,740,80.2,–
CC(C)(C)OC(=O)NCCNC(=O)c1cnc(N)n2nc(-c3cccc(O)c3)nc12,–,16.8,–
COc1cc(OC)cc(-c2nc3cc(N(C)C)nc(N)n3n2)c1,–,33.5,–

SMILES,IC50 [1] [nM],inhibition [2] [%],further results
Cc1cccc(CNc2nc(N)n3nc(-c4cc(O)cc(O)c4)nc3n2)c1,530,79.7,–
CCOC(=O)c1cnc(N)n2nc(C)nc12,15200,66.6,–
CCOC(=O)c1cnc(N)n2nc(-c3ccc(O)c(O)c3)nc12,4750,98,–
CCOC(=O)c1cnc(N)n2nc(C3CCCC3)nc12,12300,76.8,–
CCOC(=O)c1cnc(N)n2nc(-c3cc(O)cc(O)c3)nc12,480,97.8,–
NCCNC(=O)c1cnc(N)n2nc(-c3cccc(O)c3)nc12,1260,93,–
COc1cc(OC)cc(-c2nc3nc(NCc4ccccc4)nc(N)n3n2)c1,–,4.5,–
CCOC(=O)c1cnc(N)n2nc(-c3cccc(N)c3)nc12,16600,66.8,–
CCOC(=O)c1cnc(N)n2nc(-c3ccc(O)cc3)nc12,–,39.3,–
CCOC(=O)c1cnc(NCc2ccc(OC)c(OC)c2)n2nc(-c3ccc(F)cc3)nc12,–,11.3,–
Nc1nc(NCc2ccccc2)nc2nc(-c3ccc(O)cc3)nn12,1320,70.4,–
CC(C)(C)OC(=O)NCCNC(=O)c1cnc(N)n2nc(-c3cc(O)cc(O)c3)nc12,5320,84.2,–
CCOC(=O)c1cnc(N)n2nc(-c3ccc(OC)cc3)nc12,–,50.3,–
Nc1nc(NCc2ccccc2)cc2nc(-c3cccc(O)c3)nn12,300,75.2,–
NCCNC(=O)c1cnc(N)n2nc(-c3cc(O)cc(O)c3)nc12,210,93.6,–
CCNC(=O)c1cnc(N)n2nc(-c3cc(O)cc(O)c3)nc12,990,86.1,–
CCOC(=O)c1cnc(N)n2nc(-c3cccc(F)c3)nc12,15200,53.7,–
CCNC(=O)c1cnc(N)n2nc(-c3cccc(O)c3)nc12,320,90.4,–
CCOC(=O)c1cnc(NCc2ccc(OC)c(OC)c2)n2nc(-c3ccccc3)nc12,–,35.7,–
CCOC(=O)c1cnc(NCc2ccc(-c3ccccc3)cc2)n2nc(-c3cccc(OC)c3)nc12,–,17.5,–
CCOC(=O)c1cnc(N)n2nc(-c3ccccc3)nc12,8670,62.2,–
CCOC(=O)c1cnc(NCc2ccccc2)n2nc(-c3cccc(O)c3)nc12,–,1.2,–
Oc1cccc(-c2nc3nc(NCc4ccccc4)nc(NCc4ccccc4)n3n2)c1,–,-8.5,–
COc1cc(O)cc(-c2nc3nc(NC4CCCCC4)nc(N)n3n2)c1,3300,68.6,–
CCOC(=O)c1cnc(N)n2nc(-c3ccncc3)nc12,20200,59.7,–
